Tests used:
Rattus norvegicus [1] = assay: Effect on bone calcium mobilization in weanling Sprague-Dawley rat assessed as serum calcium level at 87 pmol/day, ip administered for 4 consecutive days measured 24 hrs after last dose; type: functional
Procedure, shortened: (§1)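 Male weanling rats fed 0.47% Ca + AEK oil for 1 wk, then 0.02% Ca for 3 wk, then 0.47% Ca for 1 wk, then 0.02% Ca for 2 wk. Dosing during the final low-Ca week: four i.p. doses about 24 h apart. Serum Ca measured on blood from severed neck 24 h after the last dose; statistics applied.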

Rattus norvegicus [2] = assay: Effect on bone calcium mobilization in weanling Sprague-Dawley rat assessed as serum calcium level at 260 pmol/day, ip administered for 4 consecutive days measured 24 hrs after last dose; type: functional; procedure, shortened: as §1
Rattus norvegicus [3] = assay: Effect on bone calcium mobilization in weanling Sprague-Dawley rat assessed as serum calcium level at 780 pmol/day, ip administered for 4 consecutive days measured 24 hrs after last dose; type: functional; procedure, shortened: as §1
Rattus norvegicus [4] = assay: Effect on bone calcium mobilization in weanling Sprague-Dawley rat assessed as serum calcium level at 2340 pmol/day, ip administered for 4 consecutive days measured 24 hrs after last dose; type: functional; procedure, shortened: as §1
Rattus norvegicus [5] = assay: Effect on intestinal calcium transport in weanling Sprague-Dawley rat assessed as ratio of serosal to mucosal calcium level at 87 pmol/day, ip administered for 4 consecutive days measured 24 hrs after last dose by everted gut sac method; type: functional
Procedure, shortened: (§2)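 Same rats and regimen: low/normal Ca diet cycling, then four i.p. doses about 24 h apart during the final 0.02% Ca week. First 10 cm of intestine taken 24 h after the last dose; Ca transport measured by everted gut sac.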

Rattus norvegicus [6] = assay: Effect on intestinal calcium transport in weanling Sprague-Dawley rat assessed as ratio of serosal to mucosal calcium level at 260 pmol/day, ip administered for 4 consecutive days measured 24 hrs after last dose by everted gut sac method; type: functional; procedure, shortened: as §2
Rattus norvegicus [7] = assay: Effect on intestinal calcium transport in weanling Sprague-Dawley rat assessed as ratio of serosal to mucosal calcium level at 780 pmol/day, ip administered for 4 consecutive days measured 24 hrs after last dose by everted gut sac method; type: functional; procedure, shortened: as §2
Rattus norvegicus [8] = assay: Effect on intestinal calcium transport in weanling Sprague-Dawley rat assessed as ratio of serosal to mucosal calcium level at 7020 pmol/day, ip administered for 4 consecutive days measured 24 hrs after last dose by everted gut sac method; type: functional; procedure, shortened: as §2
Vitamin D3 receptor [9] = target: T1, Vitamin D3 receptor (Rattus norvegicus, UniProt P13053); assay: Displacement of radiolabeled 1-alpha,25-(OH)2D3 from rat recombinant full length VDR
T1 sequence (P13053 whole entry): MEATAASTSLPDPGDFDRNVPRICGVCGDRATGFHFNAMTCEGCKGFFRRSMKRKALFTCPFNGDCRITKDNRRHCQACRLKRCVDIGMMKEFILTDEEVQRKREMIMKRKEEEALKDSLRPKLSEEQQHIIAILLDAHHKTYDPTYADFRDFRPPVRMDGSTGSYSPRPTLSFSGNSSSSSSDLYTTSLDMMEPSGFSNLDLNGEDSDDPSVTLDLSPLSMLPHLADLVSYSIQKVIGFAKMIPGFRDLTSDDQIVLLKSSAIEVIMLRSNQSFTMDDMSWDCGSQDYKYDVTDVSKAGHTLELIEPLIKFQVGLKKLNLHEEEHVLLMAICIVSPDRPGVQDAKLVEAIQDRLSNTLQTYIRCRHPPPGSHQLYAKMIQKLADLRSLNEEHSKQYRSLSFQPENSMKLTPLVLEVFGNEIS

[10] = target: T2, Vitamin D3 receptor (Rattus norvegicus) (UniProt P13053); assay: Ratio of compound Ki to [3H]1-alpha,25-(OH)2D3 Ki for rat recombinant full length VDR
T2 sequence (whole entry): T1 sequence (P13053 whole entry)

HL-60 [11] = assay: Induction of differentiation of human HL60 promyelocytes into monocytes after 4 days by NBT reduction assay; type: functional, cell-based; conditions: HL-60, 96 h
HL-60 [12] = assay: Ratio of compound ED50 to [3H]1-alpha,25-(OH)2D3 ED50 for induction of differentiation of human HL60 promyelocytes into monocytes after 4 days by NBT reduction assay; type: functional
Vitamin D3 receptor [13] = target: T1, Vitamin D3 receptor; assay: Activity at VDR in rat osteosarcoma cells assessed as induction of 24-hydroxylase reporter gene transcription by luciferase reporter gene assay; type: cell-based
Procedure, shortened: (§3)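 Rat osteosarcoma cells stably transfected with a 24-hydroxylase gene reporter plasmid; luciferase read-out. EC50 from dose–response curves = concentration raising luciferase activity by 50%. Ratio = average of analog EC50 over 1α,25-(OH)2D3 EC50. Duplicates on at least two separate occasions.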

[14] = target: T2, Vitamin D3 receptor (Rattus norvegicus); assay: Ratio of compound EC50 to [3H]1-alpha,25-(OH)2D3 EC50 for VDR in rat osteosarcoma cells by 24-hydroxylase gene transcriptional activation assay; type: cell-based; procedure, shortened: as §3
Rattus norvegicus [15] = assay: Effect on bone calcium mobilization in weanling Sprague-Dawley rat assessed as serum calcium level at 7020 pmol/day, ip administered for 4 consecutive days measured 24 hrs after last dose; type: functional; procedure, shortened: as §1
Rattus norvegicus [16] = assay: Effect on intestinal calcium transport in weanling Sprague-Dawley rat assessed as ratio of serosal to mucosal calcium level at 2340 pmol/day, ip administered for 4 consecutive days measured 24 hrs after last dose by everted gut sac method; type: functional; procedure, shortened: as §2

Compound	Activity (Rattus norvegicus [1]) [mg/dL]	Activity (Rattus norvegicus [2])	Activity (Rattus norvegicus [3]) [mg/dL]	Activity (Rattus norvegicus [4]) [mg/dL]	Ratio (Rattus norvegicus [5])	Ratio (Rattus norvegicus [6])	Ratio (Rattus norvegicus [7])	Ratio (Rattus norvegicus [8])	Ki (Vitamin D3 receptor [9]) [pM]	Ratio Ki [10]	EC50 (HL-60 [11]) [pM]	Ratio ED50 (HL-60 [12])	EC50 (Vitamin D3 receptor [13]) [pM]	Ratio EC50 [14]	Activity (Rattus norvegicus [15]) [mg/dL]	Ratio (Rattus norvegicus [16])
C=C1/C(=C\C=C2/CCC[C@]3(C)[C@@H]([C@H](C)CCCC(C)(C)O)CC[C@@H]23)C[C@@H](O)C[C@@H]1O [CALCITRIOL]	4.6	5 mg/dL	5.3	6.9	–	–	–	–	–	–	–	–	–	–	–	–
C=C1[C@H](O)CC(=C/C=C2\CCC[C@]3(C)[C@@H]([C@@H](C)CCCC(C)(C)O)CC[C@@H]23)C[C@H]1O [DP001]	8.4	9.3 mg/dL	11.1	–	12.3	11.4	10.9	–	–	–	–	–	–	–	–	–
C=C1[C@H](O)CC(=C/C=C2\CCC[C@@H]3[C@@H](CCCCC(C)(C)O)CC[C@@H]23)C[C@H]1O	4	4.3 mg/dL	–	6.1	7.2	2.3	–	11.4	100	1	300	0.15	60	0.2	6.5	7.5
C=C1[C@H](O)CC(=C/C=C2\CCC[C@@H]3[C@@H]([C@@H](C)CCCC(C)(C)O)CC[C@@H]23)C[C@H]1O	–	5.7	6.6	7.8	–	8.4	10	14.5	20	0.2	400	0.2	20	0.07	8.7	8.5
C=C1[C@H](O)CC(=C/C=C2\CCC[C@]3(C)[C@@H](CCCCC(C)(C)O)CC[C@@H]23)C[C@H]1O	4.3	4.6 mg/dL	4.9	5.3	5.6	7.4	10.2	7.8	200	2	200	0.35	200	0.67	5.1	8.8

Reference: ChEMBL document CHEMBL1152659, “Removal of the 20-methyl group from 2-methylene-19-nor-(20S)-1alpha,25-dihydroxyvitamin D(3) (2MD) selectively eliminates bone calcium mobilization activity” (Bioorg Med Chem, 2009)
